Measurements: ChEMBL document CHEMBL1134366, “Enantiospecific synthesis and pharmacological evaluation of a series of super-potent, conformationally restricted 5-HT(2A/2C) receptor agonists” (J Med Chem, 2001)

How the values were obtained:
[1] = target: T1, 5-hydroxytryptamine receptor 2A (Rattus norvegicus, UniProt P14842); experiment: Binding affinity at cloned rat 5-hydroxytryptamine 2A receptor using [3H]DOB as radioligand
How it was run: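 Competition binding using harvested, frozen NIH-3T3 cells stably expressing rat 5-HT2A, serum-starved 5 h before harvest. Incubated 60 min at 25 °C, then rapid filtration onto GF/B filters pre-soaked in 0.3% polyethylenimine, and scintillation counting. Nonspecific binding defined with 10 µM cinanserin in the saturation assays.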

[2] = target: T1, 5-hydroxytryptamine receptor 2A; experiment: Ability to stimulate phosphoinositide hydrolysis in NIH3T3 cells expressing the 5-hydroxytryptamine 2A receptor; assay type: cell-based
[3] = target: T2, 5-hydroxytryptamine receptor 2C (Rattus norvegicus, UniProt P08909); experiment: Binding affinity at cloned rat 5-hydroxytryptamine 2C receptor using [3H]DOI as radioligand
T2 sequence (P08909 whole entry): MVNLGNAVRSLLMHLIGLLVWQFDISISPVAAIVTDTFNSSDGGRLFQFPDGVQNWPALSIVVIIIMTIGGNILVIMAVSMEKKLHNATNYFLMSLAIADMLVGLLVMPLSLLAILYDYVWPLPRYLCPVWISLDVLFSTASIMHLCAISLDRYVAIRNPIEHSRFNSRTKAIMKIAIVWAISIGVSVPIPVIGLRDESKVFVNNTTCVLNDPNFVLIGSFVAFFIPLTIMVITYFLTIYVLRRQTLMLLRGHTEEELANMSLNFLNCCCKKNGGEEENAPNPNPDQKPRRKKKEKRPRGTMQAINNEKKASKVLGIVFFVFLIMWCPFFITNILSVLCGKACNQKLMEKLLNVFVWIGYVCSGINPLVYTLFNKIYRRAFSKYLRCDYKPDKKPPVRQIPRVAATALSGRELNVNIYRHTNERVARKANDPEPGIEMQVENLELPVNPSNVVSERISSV
How it was run: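 Competition binding using harvested, frozen NIH-3T3 cells stably expressing rat 5-HT2C. Buffer 50 mM Tris, 0.5 mM EDTA, 10 mM MgCl2, pH 7.4. Incubated 60 min at 25 °C, then rapid filtration onto polyethylenimine-treated GF/B filters and scintillation counting. Nonspecific binding defined with 10 µM mianserin in the saturation assays.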

[4] = target: 5-hydroxytryptamine receptor 2A (Rattus norvegicus) (UniProt P14842); experiment: Percent maximal 5-HT stimulation at cloned rat 5-hydroxytryptamine 2A receptor (phosphoinositide hydrolysis study) at a conc of 100 uM
Sequence of 5-hydroxytryptamine receptor 2A (Rattus norvegicus) (P14842 whole entry): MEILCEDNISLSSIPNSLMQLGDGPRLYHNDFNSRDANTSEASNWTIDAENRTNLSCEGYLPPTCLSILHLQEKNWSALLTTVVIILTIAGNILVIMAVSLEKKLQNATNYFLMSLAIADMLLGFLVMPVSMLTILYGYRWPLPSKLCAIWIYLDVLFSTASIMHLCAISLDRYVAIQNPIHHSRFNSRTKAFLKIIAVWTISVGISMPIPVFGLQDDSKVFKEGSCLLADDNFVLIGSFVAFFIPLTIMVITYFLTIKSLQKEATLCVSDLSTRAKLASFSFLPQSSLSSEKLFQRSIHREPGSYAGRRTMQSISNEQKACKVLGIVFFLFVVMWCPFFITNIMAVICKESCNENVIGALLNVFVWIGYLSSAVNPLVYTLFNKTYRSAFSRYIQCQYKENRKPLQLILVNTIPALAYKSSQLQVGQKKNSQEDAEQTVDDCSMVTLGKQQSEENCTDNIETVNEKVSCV

T1 sequence (P14842 whole entry): as above

SMILES	Ki [1] [nM]	EC50 [2] [nM]	Ki [3] [nM]	Max stimulation [4] [%]
C[C@H](N)Cc1c2c(cc3c1OCC3)OCC2	227	2360	119	62
C[C@@H](N)Cc1c2c(c(Br)c3c1OCC3)OCC2	1.2	8.38	0.26	80
COc1cc(CC(C)N)c(OC)cc1Br (configuration not stated)				79
C[C@@H](N)Cc1c2ccoc2c(C(F)(F)F)c2ccoc12	0.29	3.8	0.4	60
C[C@@H](N)Cc1c2ccoc2cc2ccoc12	1.5	590	0.79	76
COc1ccc(OC)c(C[C@@H](C)N)c1	2340	> 10000	520	16
C[C@H](N)Cc1c2c(c(C(F)(F)F)c3c1OCC3)OCC2	2	30	1.6	60
C[C@@H](N)Cc1c2c(c(C(F)(F)F)c3c1OCC3)OCC2	0.7	28	1.9	69
C[C@H](N)Cc1c2ccoc2c(C(F)(F)F)c2ccoc12	0.32	12	0.69	52
C[C@H](N)Cc1c2ccoc2c(Br)c2ccoc12	0.68	19	0.25	79
COc1cc(C(F)(F)F)c(OC)cc1CC(C)N (configuration not stated)	2.2	68.4	3.78	86
C[C@H](N)Cc1c2ccoc2cc2ccoc12	37.9	650	6	68
C[C@@H](N)Cc1c2ccoc2c(Br)c2ccoc12	0.31	2.7	0.11	93
C[C@@H](N)Cc1c2c(cc3c1OCC3)OCC2	54.4	5650	8.2	99
C[C@H](N)Cc1c2c(c(Br)c3c1OCC3)OCC2	2.6	35	1.1	76
